Published values from different studies.
Compare with care: the assays were run in different laboratories.
Read-out: cell growth or viability

Cc1nc(Nc2ncc(C(=O)Nc3c(C)cccc3Cl)s2)cc(N2CC[C@H](O)C2)n1  inhibition (Jurkat; ATP luminescence; 10 µM, 72 h): 47%
Nc1nc(S)nc(O)c1N=Cc1cn(-c2ccccc2)nc1-c1ccccc1  CC50 (Jurkat; 48 h): 17300 nM
COc1cc([C@@H]2c3cc4c(cc3[C@@H](O[C@@H]3O[C@@H]5CO[C@@H](C)O[C@H]5[C@H](O)[C@H]3O)[C@H]3COC(=O)[C@H]23)OCO4)cc(OC)c1O  IC50 (LN-229; MTS; 72 h): 4800 nM
N#CSCc1cc(=O)oc2cc(O)ccc12  GI50 (T47D; SRB): 5900 nM
O=C(C[C@@H](C(F)F)n1ccc(F)n1)N1CCC(O)(Cn2cnc3c(cnn3-c3ccc(F)cc3)c2=O)CC1  viability (LNCaP; CCK-8; 0.1235 µM): 18.3%
Cc1ncsc1-c1ccc([C@H](C)NC(=O)[C@@H]2C[C@@H](O)CN2C(=O)[C@@H](NC(=O)CCCCCCCS(=O)(=O)NC(=O)c2nc(N3CCc4cccc(C(=O)Nc5nc6ccccc6s5)c4C3)ccc2-c2cc(C#N)n(CC34CC5CC(CC(C5)C3)C4)c2C)C(C)(C)C)cc1  IC50 (MOLT-4; MTS; 48 h): 20.2 nM
C=C(NC(=O)C(=C)NC(=O)c1csc(C2=N[C@@H]3c4csc(n4)[C@H]4NC(=O)c5csc(n5)[C@H]([C@](C)(O)[C@@H](C)O)NC(=O)[C@H]5CSC(=N5)/C(=C/C)NC(=O)[C@H]([C@@H](C)O)NC(=O)c5csc(n5)[C@]3(CC2)NC(=O)[C@H](C)NC(=O)C(=C)NC(=O)[C@H](C)NC(=O)[C@H]([C@@H](C)CC)N[C@@H]2C=Cc3c([C@H](C)O)cc(nc3[C@H]2O)C(=O)O[C@@H]4C)n1)C(N)=O  EC50 (LNCaP): 4400 nM
Cc1ncsc1-c1ccc([C@H](C)NC(=O)[C@@H]2C[C@@H](O)CN2C(=O)[C@@H](NC(=O)CCCCS(=O)(=O)NC(=O)c2nc(N3CCc4cccc(C(=O)Nc5nc6ccccc6s5)c4C3)ccc2-c2cnn(CC34CC5CC(CC(C5)C3)C4)c2C)C(C)(C)C)cc1  IC50 (MOLT-4; MTS; 48 h): 8.4 nM
Cc1cc(=O)oc2cc(OCCCCSC#N)ccc12  GI50 (T47D; SRB): 2500 nM
Nc1nc(S)nc(O)c1N=Cc1cn(-c2ccccc2)nc1-c1ccc([N+](=O)[O-])cc1  CC50 (Jurkat; 48 h): > 40000 nM
Cc1ncsc1-c1ccc([C@@H](C)NC(=O)[C@H]2C[C@H](O)CN2C(=O)[C@H](NC(=O)CCCCNC(=O)C23CC4CC(CC(Cn5ncc(-c6ccc(N7CCc8cccc(C(=O)Nc9nc%10ccccc%10s9)c8C7)nc6C(=O)O)c5C)(C4)C2)C3)C(C)(C)C)cc1  IC50 (MOLT-4; MTS; 48 h): > 1000 nM
O=c1[nH]ncc(NN=Cc2cn(-c3ccccc3)nc2-c2cc3ccccc3oc2=O)c1Cl  CC50 (Jurkat; 48 h): > 40000 nM
C[C@H](Nc1ccc2c(c1)OCCn1cc(N3C(=O)OC[C@H]3C(F)F)nc1-2)C(N)=O  EC50 (TCC-SUP; ATP luminescence; 5 days): 51.6 nM
Cc1ncsc1-c1ccc([C@H](C)NC(=O)[C@@H]2C[C@@H](O)CN2C(=O)[C@@H](NC(=O)CCCCCC(=O)N2CCN(CC[C@H](CSc3ccccc3)Nc3ccc(S(=O)(=O)NC(=O)c4ccc(N5CCN(CC6=C(c7ccc(Cl)cc7)CCC(C)(C)C6)CC5)cc4)cc3S(=O)(=O)C(F)(F)F)CC2)C(C)(C)C)cc1  IC50 (MOLT-4; MTS; 48 h): 77.1 nM
